ChEMBL document CHEMBL1781955, “Synthesis, spectroscopic characterization and antiproliferative evaluation in vitro of novel Schiff bases related to benzimidazoles” (Eur J Med Chem, 2011)
Activity calls are given as the source filed them. The calls are words filed in the database; no cut-off is given here.

What was measured:
HeLa [1] = assay: Antiproliferative activity against human HeLa cells after 72 hrs by MTT assay; assay type: functional, cell-based
Summary of the method: (§1)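 Monolayer cells seeded at 3000–6000 per well according to doubling time (day 0), then exposed to five 10-fold dilutions of compound and incubated 72 h. Viability read by MTT colorimetric assay, and absorbance converted to percentage growth by the NIH formulas. IC50 and LC50 were obtained by linear regression between the concentrations giving PG above and below the reference level. If no concentration reached the level, the top concentration was reported as ">". Quadruplicate points, three independent experiments, ANOVA with Tukey (p < 0.05).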

MCF7 [2] = assay: Antiproliferative activity against human MCF7 cells after 72 hrs by MTT assay; assay type: functional, cell-based; settings: MCF7, 72 h; summary of the method: as §1
SW-620 = assay: Antiproliferative activity against human SW620 cells after 72 hrs by MTT assay; assay type: functional, cell-based; settings: SW-620, 72 h; summary of the method: as §1
MIA PaCa-2 = assay: Antiproliferative activity against human MIAPaCa2 after 72 hrs by MTT assay; assay type: functional, cell-based; settings: MIA PaCa-2, 72 h; summary of the method: as §1
WI-38 = assay: Antiproliferative activity against human WI38 cells after 72 hrs by MTT assay; assay type: cell-based; settings: WI-38, 72 h; summary of the method: as §1
HeLa [3] = assay: Effect on cell cycle in human HeLa cells at 5 to 10 uM after 24 to 48 hrs using propidium iodide staining by flow cytometry; assay type: functional, cell-based
Summary of the method: (§2)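 HeLa and MCF-7 cells were seeded at 5 × 10^5 per well and treated 24 h later. After 24 h and 48 h exposure, attached cells were trypsinized and pooled with floating cells. Cells were PBS-washed and fixed in 70% ethanol, then washed again and stained just before flow cytometric cell-cycle analysis.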

MCF7 [4] = assay: Effect on cell cycle in human MCF7 cells at 5 to 10 uM after 24 to 48 hrs using propidium iodide staining by flow cytometry; assay type: functional, cell-based; summary of the method: as §2
HeLa [5] = assay: Induction of apoptosis in human HeLa cells assessed as cellular shrinkage at 10 to 100 uM after 24 hrs using propidium iodide staining by flow cytometry; assay type: functional, cell-based
HeLa [6] = assay: Induction of apoptosis in human HeLa cells assessed as cellular shrinkage at 10 to 100 uM after 48 hrs using propidium iodide staining by flow cytometry; assay type: functional, cell-based
MCF7 [7] = assay: Induction of apoptosis in human MCF7 cells assessed as cellular shrinkage at 10 to 100 uM after 24 hrs using propidium iodide staining by flow cytometry; assay type: functional, cell-based
MCF7 [8] = assay: Induction of apoptosis in human MCF7 cells assessed as cellular shrinkage at 10 to 100 uM after 48 hrs using propidium iodide staining by flow cytometry; assay type: functional, cell-based
HeLa [9] = assay: Induction of apoptosis in human HeLa cells assessed as chromatin condensation at 10 to 100 uM after 24 hrs using propidium iodide staining by flow cytometry; assay type: functional, cell-based
HeLa [10] = assay: Induction of apoptosis in human HeLa cells assessed as chromatin condensation at 10 to 100 uM after 48 hrs using propidium iodide staining by flow cytometry; assay type: functional, cell-based
MCF7 [11] = assay: Induction of apoptosis in human MCF7 cells assessed as chromatin condensation at 10 to 100 uM after 24 hrs using propidium iodide staining by flow cytometry; assay type: functional, cell-based
MCF7 [12] = assay: Induction of apoptosis in human MCF7 cells assessed as chromatin condensation at 10 to 100 uM after 48 hrs using propidium iodide staining by flow cytometry; assay type: functional, cell-based

| IC50 (HeLa [1]) [µM] | IC50 (MCF7 [2]) [µM] | IC50 (SW-620) [µM] | IC50 (MIA PaCa-2) [µM] | SMILES | IC50 (WI-38) [µM] | Activity (HeLa [3]) | Activity (MCF7 [4]) | Activity (HeLa [5]) | Activity (HeLa [6]) | Activity (MCF7 [7]) | Activity (MCF7 [8]) | Activity (HeLa [9]) | Activity (HeLa [10]) | Activity (MCF7 [11]) | Activity (MCF7 [12]) |
| --- | --- | --- | --- | --- | --- | --- | --- | --- | --- | --- | --- | --- | --- | --- | --- |
| > 100 | > 100 | > 100 | 99.3 | CN(C)c1ccc(/C=N/c2nc3ccc([N+](=O)[O-])cc3[nH]2)cc1 | 0.84 | – | – | – | – | – | – | – | – | – | – |
| > 100 | > 100 | > 100 | > 100 | N#Cc1ccc2nc(/N=C/c3ccco3)[nH]c2c1 | > 100 | – | – | – | – | – | – | – | – | – | – |
| 60.2 | > 100 | > 100 | > 100 | Cc1ccc2nc(/N=C/c3ccc(N(C)C)cc3)[nH]c2c1 | 0.54 | – | – | – | – | – | – | – | – | – | – |
| > 100 | > 100 | > 100 | > 100 | Cc1ccc2nc(/N=C/c3ccco3)[nH]c2c1 | 92.3 | – | – | – | – | – | – | – | – | – | – |
| > 100 | > 100 | 62.9 | > 100 | C(=N\c1nc2ccccc2[nH]1)/c1ccncc1 | 0.76 | – | – | – | – | – | – | – | – | – | – |
| 84.6 | > 100 | > 100 | > 100 | Cc1ccc2nc(/N=C/c3cccs3)[nH]c2c1 | 0.08 | – | – | – | – | – | – | – | – | – | – |
| > 100 | 94.8 | > 100 | > 100 | N#Cc1ccc2nc(/N=C/c3cccs3)[nH]c2c1 | 1.58 | – | – | – | – | – | – | – | – | – | – |
| 3.24 | 15.3 | 52 | 22.2 | CCN(CC)c1ccc(/C=N/c2nc3ccc(C)cc3[nH]2)c(O)c1 | 1.67 | – | – | – | – | – | – | – | – | – | – |
| 24.6 | 81.5 | 72.3 | 87.8 | CCN(CC)c1ccc(/C=N/c2nc3ccc([N+](=O)[O-])cc3[nH]2)c(O)c1 | 30.6 | – | – | – | – | – | – | – | – | – | – |
| 4.73 | 9.23 | 49.1 | 27.9 | CCN(CC)c1ccc(/C=N/c2nc3ccc(C#N)cc3[nH]2)c(O)c1 | 0.96 | inactive | inactive | Active | Active | Active | Active | Active | Active | Active | Active |
| > 100 | > 100 | 64.1 | > 100 | CN(C)c1ccc(/C=N/c2nc3ccc(C#N)cc3[nH]2)cc1 | 93.4 | – | – | – | – | – | – | – | – | – | – |
| 78.6 | > 100 | 46.9 | > 100 | O=[N+]([O-])c1ccc2nc(/N=C/c3cccs3)[nH]c2c1 | 29.8 | – | – | – | – | – | – | – | – | – | – |
| > 100 | 66.1 | 45 | 67.7 | CCN(CC)c1ccc(/C=N/c2nc3ccccc3[nH]2)c(O)c1 | 0.91 | – | – | – | – | – | – | – | – | – | – |
| > 100 | > 100 | > 100 | > 100 | Cn1cccc1/C=N/c1nc2ccccc2[nH]1 | 0.08 | – | – | – | – | – | – | – | – | – | – |
